Screening results as filed in PubChem.
Hits are enriched below; roughly 5% of the tested compounds scored in any of these assays.
Beta cell apopt: beta cell apoptosis inhibition; actives 0.8% (n = 300,000); AID 435005; protection from apoptosis, % (concentration not given with the values); INS-1E cytokine-induced death, ATP luminescence, 48 h; percent of positive-control rescue, neutral wells zero;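 active = Every replicate reaches about 75%, or at least half do and their mean reaches it too, limit read from the data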;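 note: higher means more ATP so stronger rescue from cytokine killing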
CSC inhib: cancer stem cell inhibition | cancer stem cell-like cells viability, luminescence | inhibition, % at 7.5 µM | actives 1.1% (n = 300,000); in the data active = inhibition above about 75%; tested in HMLE shEcad cells
CHOP UPR activ: activators of apoptotic arm of unfolded protein response (CHOP); CHO-CHOP luciferase reporter, UPR activation, luminescence; percent of tunicamycin response over DMSO baseline; activation, % at 10 µM; actives 0.34% (n = 330,000);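 active = at 10 µM dose, activation of 40% or more, normalized to positive control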
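Assay system: CHO cells with stable CHOP pathway luciferase reporter; Buffer or medium: F12 plus 10% serum; Times: 16-18 h cell attachment, then 6 h compound exposure, 37 °C; Signal: luciferase luminescence; Read-out basis: percent activation relative to tunicamycin control; Control set: tunicamycin high control, DMSO low control.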
Mdm2-MdmX inh: human Mdm2/MdmX binding inhibition; O15151+Q00987; SaOS-2 split-luciferase Mdm2/MdmX complementation, luminescence; inhibition, % at 8 µM; actives 3% (n = 330,000);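 active = inhibition of at least 50% at 8 µM in the primary screen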
Target sequence (O15151 whole entry, looked up): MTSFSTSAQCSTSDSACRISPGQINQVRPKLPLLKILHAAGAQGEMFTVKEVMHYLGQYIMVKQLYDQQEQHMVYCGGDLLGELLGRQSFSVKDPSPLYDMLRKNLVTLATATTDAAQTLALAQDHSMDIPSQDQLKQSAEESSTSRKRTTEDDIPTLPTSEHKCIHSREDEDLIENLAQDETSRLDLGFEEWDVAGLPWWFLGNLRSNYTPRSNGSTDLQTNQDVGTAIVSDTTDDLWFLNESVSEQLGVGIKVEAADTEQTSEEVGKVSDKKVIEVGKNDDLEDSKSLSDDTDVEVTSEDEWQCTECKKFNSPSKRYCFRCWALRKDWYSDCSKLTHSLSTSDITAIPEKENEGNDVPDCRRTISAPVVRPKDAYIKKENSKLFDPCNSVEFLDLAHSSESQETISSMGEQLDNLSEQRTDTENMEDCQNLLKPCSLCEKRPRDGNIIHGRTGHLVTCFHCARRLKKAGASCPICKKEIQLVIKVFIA
Target sequence (Q00987 whole entry, looked up): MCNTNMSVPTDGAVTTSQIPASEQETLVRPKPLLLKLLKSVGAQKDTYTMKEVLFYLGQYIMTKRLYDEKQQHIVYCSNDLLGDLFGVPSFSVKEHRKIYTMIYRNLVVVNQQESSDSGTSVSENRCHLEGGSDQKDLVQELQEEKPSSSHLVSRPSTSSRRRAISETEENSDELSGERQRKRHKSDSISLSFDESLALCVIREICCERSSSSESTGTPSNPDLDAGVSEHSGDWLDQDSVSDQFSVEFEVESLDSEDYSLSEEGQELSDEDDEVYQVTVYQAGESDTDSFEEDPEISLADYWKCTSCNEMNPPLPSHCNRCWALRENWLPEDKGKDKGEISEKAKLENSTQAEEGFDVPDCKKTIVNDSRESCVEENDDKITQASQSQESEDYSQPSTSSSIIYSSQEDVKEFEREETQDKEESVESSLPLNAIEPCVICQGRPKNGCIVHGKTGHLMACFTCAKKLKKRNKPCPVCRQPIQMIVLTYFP
T cruzi repl: T. cruzi replication inhibition; T. cruzi beta-gal in NIH3T3, luminescence, 90 h; inhibition, % (no concentration beside the values); actives 1.4% (n = 300,000); AID 1885;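 active = mean inhibition across valid replicates above about 55%, limit read from the data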;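 note: signal also drops with host cell toxicity which is not excluded here; higher percent means less beta-gal luminescence so fewer parasites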
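System: NIH/3T3 fibroblasts plus reporter T. cruzi. Medium: DMEM plus 2% FBS. Probe or stimulus: 5000 reporter trypomastigotes per well. Compound: single 50 nL compound addition per well in DMSO. Incubation: co-culture of at least 90 h after 3 h attachment. Detection: GalScreen β-gal luminescence, detergent lysis, 60 min. Evaluation: parasite load inhibition, %.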
UPR XBP1 act: adaptive UPR (XBP1) activation | CHO-XBP1 luciferase reporter, IRE1-XBP1 UPR activation, luminescence; percent of tunicamycin response, DMSO as zero | activation, % at 20 µM | actives 0.33% (n = 330,000);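 active = versus positive control, 20 µM dose yields 30% or more activation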
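Signal: luciferase luminescence; Assay system: CHO-XBP1 luciferase reporter cells; Amount: one thousand reporter cells per well; Dosing: 20 µM single concentration, DMSO 1%; Benchmarks: high control tunicamycin 10 µg/mL final, low control DMSO vehicle only; Schedule: 6 h compound exposure at 37 °C, 5% CO2; Evaluation: percent activation relative to tunicamycin reference.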
Mdm2-MdmX conf: confirmation of human Mdm2/MdmX interaction inhibitors | shares compounds with Mdm2-MdmX inh | Mdm2-MdmX binding, luminescent assay | inhibition, % at 8 µM | actives 55% (n = 10,000) | AID 489028; in the data active = inhibition above about 40%
FLuc counter: inhibits full-length luciferase, flagging false Mdm2/MdmX hits; shares compounds with Mdm2-MdmX inh; SaOS-2 full-length luciferase counterscreen, luminescence; inhibition, % at 8 µM; actives 77% (n = 6,200); AID 504607;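 active = mean inhibition at 8 µM reaching about 37%, which flags the compound as non-specific, limit read from the data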;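 note: p53-null SaOS-2 cells with luciferase driven by a doxycycline-inducible promoter; compound on cells about two nights before reading with doxycycline added after day one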
Large screens that a line does not name were inactive (follow-up assays come after a bar, where shown).

CCOc1ccc2nc(N/C(N)=N/C(=S)Nc3ccc(OC)cc3)nc(C)c2c1	none (no result: CSC inhib)
COc1ccc(N2CCN(C(=O)Cn3cnc4c(cnn4-c4ccccc4)c3=O)CC2)cc1	none
Cc1c(NC(=O)c2ccc(F)c(S(=O)(=O)N3CCOCC3)c2)c(=O)n(-c2ccccc2)n1C	none
CS(=O)(=O)c1ccc(C(=O)OC2CCOC2=O)cc1[N+](=O)[O-] (stereo not drawn)	none (no result: Beta cell apopt)
CC(C)CC(NC(=O)C(CC(C)C)NC(=O)C(Cc1ccc(OCc2ccccc2)cc1)NC(=O)OC(C)(C)C)C(N)=O (stereo not drawn)	none
CCN(CC)c1ccc(NC(=O)CCN2C(=O)c3ccccc3S2(=O)=O)c(C)c1	none
O=C(N/N=C\c1c(O)ccc2ccccc12)c1cncc(Br)c1	Beta cell apopt 87.5, CSC inhib 98.2, Mdm2-MdmX inh 83.0, T cruzi repl 65.4 | Mdm2-MdmX conf 75.8 | FLuc counter inactive
COc1ccccc1C1C(C(C)=O)=C(C)N=c2s/c(=C\c3cc(OC)c(OC)c(OC)c3)c(=O)n21 (stereo not drawn)	Mdm2-MdmX inh 57.9 | Mdm2-MdmX conf 41.4 | FLuc counter 50.2
CC(C)c1cccc(C(C)C)c1NC(=O)CN1CCCC1	none
COC(=O)[C@]1(Cc2ccccc2)N[C@H](CN(C)C(=O)Nc2ccc(C(F)(F)F)cc2)[C@@H]2C(=O)N(Cc3ccccc3)C(=O)[C@@H]21	Mdm2-MdmX inh 70 (no result: CSC inhib, T cruzi repl) | Mdm2-MdmX conf 43 | FLuc counter 65
CCN(C[C@H]1N[C@@](Cc2ccccc2)(C(=O)OC)[C@H]2C(=O)N(Cc3ccccc3)C(=O)[C@@H]12)C(=O)Nc1ccc(Cl)cc1	Mdm2-MdmX inh 66 (no result: T cruzi repl) | Mdm2-MdmX conf 48 | FLuc counter 56
COc1ccc(C2=Nn3c([n+](C)c4ccccc43)SC2)cc1	Beta cell apopt 112, Mdm2-MdmX inh 60, T cruzi repl 70 | Mdm2-MdmX conf inactive
C=CC(C)(C)c1c(O)c(CC=C(C)C)c(O)c2c(=O)c3ccc(O)c(O)c3oc12	Beta cell apopt 106.7, Mdm2-MdmX inh 91.8, T cruzi repl inconclusive | Mdm2-MdmX conf 85.6 | FLuc counter 54.9
Cn1nccc1C(=O)N/N=C/c1c(O)ccc2ccccc12	Beta cell apopt 100.0, Mdm2-MdmX inh 81.8 | Mdm2-MdmX conf 80.0 | FLuc counter inactive
O=C(NCC1CCCO1)c1cc2c([nH]c3ccccc32)c(-c2cccc(Cl)c2)n1 (stereo not drawn)	Mdm2-MdmX inh 87.0 | Mdm2-MdmX conf 45.6 | FLuc counter 60.3
COCCN1C(=O)N[C@@H](c2ccccc2)[C@H](C(=O)OC)[C@H]1C	none
O=C1CCCC(=O)N1c1ccc(N2CCOCC2)c([N+](=O)[O-])c1	none
COc1ccc(/C=N/NC(=S)Nc2cc(S(=O)(=O)N3CCOCC3)ccc2N2CCOCC2)cc1O	Mdm2-MdmX inh 51 | Mdm2-MdmX conf 45 | FLuc counter 83
COc1ccc(-c2cn[nH]c2-c2ccc(OCc3ccc([N+](=O)[O-])cc3)cc2O)cc1	Mdm2-MdmX inh 86 | Mdm2-MdmX conf 77 | FLuc counter inactive
C/C(=N\NC(=O)c1c(Br)cnn1C)c1ccc(NC(=O)c2ccc(F)cc2)cc1	Mdm2-MdmX inh 67 | Mdm2-MdmX conf inactive
O=C(NCc1cccnc1)c1sc2cc(Cl)ccc2c1Cl	none
O=C(CSc1nc(-c2ccccc2)c(-c2ccccc2)[nH]1)NCc1ccco1	Mdm2-MdmX inh 53 | Mdm2-MdmX conf 56 | FLuc counter 73
COc1cc(/C=C/C(=O)/C=C(O)/C=C/c2ccc(O)c(OC)c2)ccc1O	Mdm2-MdmX inh 66 (no result: T cruzi repl) | Mdm2-MdmX conf inactive
Cn1nc(CC(=O)NC2CCCCCCCCCCC2)c2ccccc2c1=O	none
CN(c1ccccc1)S(=O)(=O)c1ccc(NC(=O)c2nc(S(C)(=O)=O)ncc2Cl)cc1	Beta cell apopt 99, Mdm2-MdmX inh 98 | Mdm2-MdmX conf 100 | FLuc counter 51
COc1ccc2[nH]c3c(c2c1)CC(C)NC3=O (stereo not drawn)	Mdm2-MdmX inh 78 | Mdm2-MdmX conf 74 | FLuc counter inactive
COc1ccccc1N(Cc1ccccc1)S(=O)(=O)c1cccc(C(=O)Nc2cc(C)ccn2)c1	Mdm2-MdmX inh 68 | Mdm2-MdmX conf 56 | FLuc counter 160
Cc1ccc(S(=O)(=O)N2CCOC2CNC(=O)C(=O)NCc2ccc3c(c2)OCO3)cc1 (stereo not drawn)	none
O=[N+]([O-])c1cc(Br)c2nsnc2c1N1CCOCC1	none (no result: Beta cell apopt, CSC inhib)
O=[N+]([O-])c1ccccc1/C=C/C=N/Nc1ccc(S(=O)(=O)Nc2ccc(Cl)cc2)cc1[N+](=O)[O-]	Mdm2-MdmX inh 56.2, T cruzi repl 68.5 | Mdm2-MdmX conf inactive
Cc1ccc(C(=O)OCC(=O)c2c[nH]c3ccccc23)cc1S(=O)(=O)N1CCCCC1	none
CC1(C)Cc2c(cnn2-c2ccc(F)cc2)C(NC(=O)C2=NNC(=O)CC2)C1 (stereo not drawn)	none
COc1cc(NC(=O)COc2ccc(-n3cnnn3)cc2)cc(OC)c1OC	none (no result: T cruzi repl)
Cc1ccccc1OC(C)C(=O)Nc1ccc(S(=O)(=O)Nc2nccs2)cc1 (stereo not drawn)	none
COc1ccc(C(C#N)c2nc3ccccc3nc2Cl)cc1 (stereo not drawn)	Mdm2-MdmX inh 52 | Mdm2-MdmX conf inactive
Cc1cc(N/N=C/c2ccncc2)c([N+](=O)[O-])cc1[N+](=O)[O-]	none
COc1cc(C)ccc1S(=O)(=O)N1CCN(C23CC4CC(CC(C4)C2)C3)CC1	none
COc1cc(/C=C(\C#N)c2nc3ccccc3[nH]2)cc(Br)c1OCc1ccccc1	none
Cc1sc(NC(=O)CCl)c(C(=O)c2ccccc2)c1C	Mdm2-MdmX inh 54 | Mdm2-MdmX conf inactive
C=C(C)COc1ccc(-c2[nH]ncc2-c2ccccc2OC)c(O)c1	none
COc1ccc(NC(=O)C2CCCCN2N)cc1OCC(C)C (stereo not drawn)	none
COc1ccc(-c2cc(-c3ccc(O)cc3)nc(N)c2C#N)cc1	Mdm2-MdmX inh 62 (no result: Beta cell apopt) | Mdm2-MdmX conf inactive
O=C(NC1CCCC1)c1cnn2c(C(F)(F)F)cc(-c3ccc4c(c3)OCO4)nc12	Mdm2-MdmX inh 62.2 (no result: Beta cell apopt) | Mdm2-MdmX conf inactive
Cc1ccc(-n2cccc2C(=S)N=P(N(C)C)(N(C)C)N(C)C)cc1	Beta cell apopt 102, Mdm2-MdmX inh 72, T cruzi repl 59 | Mdm2-MdmX conf 50 | FLuc counter 51
O=C(N/N=C/c1c[nH]c2ccccc12)c1ccc(Cl)cc1	none (no result: Beta cell apopt)
COc1cc2c(cc1OC)C(c1cc(OC)c(OC)c(OC)c1)NCC2 (stereo not drawn)	none
CC[C@@]1(C(=O)OC)N[C@H](CN(C)S(=O)(=O)c2ccc(OC)cc2)[C@@H]2C(=O)N(C)C(=O)[C@@H]21	none (no result: CSC inhib, T cruzi repl)
C=C(C)COc1ccc(-c2n[nH]c(C)c2-c2ccc(Br)cc2)c(O)c1	CSC inhib 101, Mdm2-MdmX inh 86 | Mdm2-MdmX conf 56 | FLuc counter 51
CN(C)C1=NC[C@H](Cc2ccccc2)N1CC1CCC(C(C)(C)C)CC1 (stereo partly drawn)	none
